# Measurements collected from several papers.
# Each line is one published result; the experiments were not run side by side.
# OPRD1: Delta-type opioid receptor (OPRD1, Homo sapiens, UniProt P41143)
# CA2: Carbonic anhydrase 2 (CA2, Homo sapiens, UniProt P00918)
SMILES,target,test,conditions,endpoint,value
COC(=O)c1cc(N(C)C(=O)c2ccn3ncc(-c4ccc(C(=O)O)cc4)c3c2)ccc1Cl,"Receptor tyrosine-protein kinase erbB-2 (ERBB2, Homo sapiens, UniProt P04626)","enzyme activity, inhibitor",,IC50,> 30 µM
CS(=O)(=O)c1ccc(C(=O)N[C@H]2CC[C@@]3(O)[C@H]4Cc5ccc(O)c6c5[C@@]3(CCN4CC3CC3)[C@H]2O6)s1,OPRD1,"ligand displacement, radioligand",cell membranes,Ki,0.027 µM
COc1ccc2[nH]c(C)c(CC[N+](C)(C)C)c2c1,"5-hydroxytryptamine receptor 3A (HTR3A, Homo sapiens, UniProt P46098)","ligand displacement, radioligand",,Ki,~2.6 µM
COc1ccc(S(=O)(=O)Oc2cc(OC)ccc2C=NNC(=O)c2ccc(F)cc2)cc1,CA2,"enzyme activity, inhibitor, absorbance",,IC50,0.141 µM
O=C(N[C@H]1CC[C@@]2(O)[C@H]3Cc4ccc(O)c5c4[C@@]2(CCN3CC2CC2)[C@H]1O5)c1ccc(F)s1,OPRD1,"ligand displacement, radioligand",cell membranes,Ki,0.0314 µM
CNC(=O)c1ccc(-c2cnn3ccc(C(=O)N(C)c4ccc(Cl)c(C(=O)OC)c4)cc23)cc1,"Tyrosine-protein kinase ABL1 (ABL1, Homo sapiens, UniProt P00519)","enzyme activity, inhibitor",,IC50,> 30 µM
COc1ccc(S(=O)(=O)Oc2ccc(C=NNC(=O)c3ccc(F)cc3)cc2OC)cc1,CA2,"enzyme activity, inhibitor, absorbance",,IC50,0.0232 µM
O=C1CCc2ccccc2O1,"Carbonic anhydrase (Vibrio cholerae serotype O1, UniProt Q9KMP6)","enzyme activity, inhibitor, stopped-flow",,Ki,8.9 µM
